From PubChem BioAssay AID624062 (Broad Institute, 2012)
Inconclusive results are not listed.

Tested on: S. cerevisiae W303 JC-1 mitochondrial potential, flow cytometry
Test: mitochondrial membrane depolarization in S. cerevisiae, mechanism study for antifungal respiration inhibitor project, flow cytometry, single point, powder samples (AID 624062)
Conditions: stronger effect = higher value
Summary of the method: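 Test system: S. cerevisiae W303-1a yeast; medium: SD-CSM growth medium containing 2% glucose; measured by: flow cytometry, 488 nm excitation, JC-1 red FL2 and green FL1; reagent: JC-1 dye at 1 µg/mL; schedule: 4 h compound treatment at 30 °C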

## CCOC(=O)N1C(=O)C2(CCCCC2)N(c2ccc(C)cc2)C1=S
  mitochondrial depolarization score: 18.6
